The list is not random: actives were taken first. Their share in the collection is about 3.1%.
Myeloid diff 2 = promotes myeloid progenitor differentiation | ER-HoxA9 myeloid progenitors, lysozyme-GFP differentiation, flow cytometry | calls only at 10 µM | actives 1% (n = 360,000);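 active = normalized GFP-positive differentiation at or above the plate's own cutoff, the solvent-only control mean plus 3 SD; inconclusive = no clear call, values can overlap the other calls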;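 note: cells exposed to compound for four days before flow analysis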
HCV core dimer = HCV core protein dimerization inhibition | actives 0.33% (n = 300,000) | TR-FRET GST/Flag-core106 dimerization, 1536-well | AID 1899 | inhibition, % at 5 µM;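 active = inhibition above the mean of all tested compounds plus 3 SD, set per screening campaign, cut at about 45% in these data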
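System – GST-tagged and Flag-tagged HCV core protein residues 1-106 · Repeats – one well for each compound · Technique – TR-FRET 671 and 617 nm emission · Doses – one concentration, 5 µM, in 0.5% DMSO · Times – 4 h, 22.5 °C incubation · Also added – Eu donor and XL665 acceptor anti-tag antibodies · Measure – percent inhibition of core106 dimerization signal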
NadD inh = inhibitors of Staphylococcus aureus NadD. purified NadD enzyme, colorimetric absorbance read-out. inhibition, % at 20 µM. actives 0.78% (n = 360,000). AID 602399; in the data active = inhibition above about 26%
PP5 inh = inhibitors of human protein phosphatase 5 (PP5); purified PP5c, OMFP substrate fluorescence; inhibition, % at 6.7 µM; actives 0.18% (n = 320,000); AID 1987;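 active = inhibition above the campaign's mean inhibition across all tested compounds plus 3 SD, cut at about 9.5% in these data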;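 note: 0% = DMSO only and 100% = 100 µM cantharidin control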
Fh CTSL1 inh = counter-screen for PFM18AAP inhibitors: inhibitors of F. hepatica cathepsin L1 | recombinant F. hepatica cathepsin L1, Z-Leu-Arg-MCA fluorescence | inhibition, % at 5.96 µM | actives 0.49% (n = 300,000) | AID 1906;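 active = inhibition above the mean of all tested compounds plus 3 SD, set per screening campaign, cut at about 17% in these data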;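 note: 0% = plate median of test compound wells and 100% = 1 µM Z-Phe-Ala-diazomethylketone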
PP1 counter = counter-screen for PP5 inhibitors: inhibitors of human PP1-alpha; purified PP1alpha, OMFP fluorescence; inhibition, % at 6.7 µM; actives 0.9% (n = 320,000); AID 2235;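 active = inhibition above the mean inhibition of all tested compounds plus 3 SD, computed separately for each screening campaign, cut at about 15% in these data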
Target sequence (P62136 whole entry, looked up): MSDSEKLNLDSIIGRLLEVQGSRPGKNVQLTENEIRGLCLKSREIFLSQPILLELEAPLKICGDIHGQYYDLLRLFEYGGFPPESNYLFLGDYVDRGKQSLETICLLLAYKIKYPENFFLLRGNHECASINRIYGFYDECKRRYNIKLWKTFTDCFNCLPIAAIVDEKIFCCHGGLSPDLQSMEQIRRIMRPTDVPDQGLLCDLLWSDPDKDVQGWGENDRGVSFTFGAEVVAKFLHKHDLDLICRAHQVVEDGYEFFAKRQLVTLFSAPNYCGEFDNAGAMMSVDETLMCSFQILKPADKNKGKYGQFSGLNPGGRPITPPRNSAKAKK
PP1 confirm = confirmation of human PP1 phosphatase inhibitors; purified PP1alpha, OMFP substrate fluorescence; inhibition, % at 6.7 µM; actives 52% (n = 1,900); shares compounds with PP1 counter;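 active = mean PP1 inhibition above a set limit taken from the earlier primary screen, cut at about 15% in these data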
PP5 counter = inhibits human PP5 phosphatase in PP1 counter-screen. shares compounds with PP1 counter. AID 2360. inhibition, % at 6.7 µM. actives 4% (n = 1,900). purified PP5c, OMFP fluorescence;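 active = mean PP5 inhibition over triplicate wells above about 9.5% taken from the earlier PP1 screen, limit read from the data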
Active calls of the source: *; i = inactive; u = inconclusive; x = not tested or not shown.

SMILES	Myeloid diff 2	HCV core dimer	NadD inh	PP5 inh	Fh CTSL1 inh	PP1 counter	PP1 confirm	PP5 counter
CC(C)C(=O)NC(c1ccc(Cl)cc1Cl)c1ccc2cccnc2c1O (stereo not given)	u	1	15	2	-1	27*	20*	-3
Cc1cc(NC(=O)CSc2nc(C)c(C)n2CC(C)C)no1	i	x	1	x	x	x	x	x
CCN(CC)S(=O)(=O)c1cccc(N=NC2=C(O)CCCC2=O)c1	i	24	1	-2	2	57*	0	-4
O=C(c1cc(-c2ccc(Cl)c(Cl)c2)on1)N1CCN(c2ccccc2)CC1	i	-1	-8	0	1	-3	x	x
CCc1nc2cc(NC(=O)C3(C)CCCN(C(C)C)C3)ccc2o1 (stereo not given)	i	x	1	x	x	x	x	x
Nc1c(C(=O)N/N=C/c2cccnc2)oc2nc(-c3ccccc3)cc(-c3ccco3)c12	i	5	7	-3	3	-1	x	x
CC(C)c1ccc(S(=O)(=O)NCc2ccc3c(c2)OCO3)cc1	i	2	3	0	2	10	x	x
CCOC(=O)c1cnc(-n2nc(C)cc2C)nc1NCc1ccccc1	i	2	8	7	1	54*	58*	1
COC(=O)c1ccc(NC(=O)c2ccc(NC(=O)c3ccco3)cc2)cc1	i	6	9	2	-5	30*	26*	-2
NNC(=O)C1C(O)CCC2CN3CCc4c([nH]c5ccccc45)C3CC21 (stereo not given)	i	x	-3	x	x	x	x	x
Cc1ccc(S(=O)(=O)CCC(=O)Nc2cccc(S(=O)(=O)N3CCCCCC3)c2)cc1	i	x	-1	2	x	-5	x	x
N#Cc1c(SCC(=O)Nc2nccs2)sc2c(O)cc(=O)[nH]c12	i	-33	11	1	3	26*	1	-3
O=C(/C=C/c1cccs1)NC(=S)NNC(=O)Cc1cccs1	i	4	16	1	4	25*	24*	-7
Cc1cccc(C)c1NC(=O)C(c1ccccc1)n1c(-c2ccccc2)nc2ccccc21 (stereo not given)	i	x	x	x	x	x	x	x
Cc1ccc(/C=N/Nc2ccnc3cc(Cl)ccc23)c(C)c1	u	-3	17	6	-2	33*	3	2
CCOC(=O)c1sc(-c2ccc(Cl)cc2)nc1O	i	-4	-9	1	11	25*	18*	-3
Oc1ccc(/C=N/N=C/c2ccc(O)c(O)c2)cc1O	i	-17	2	-1	2	-1	x	x
COc1ccc(OC)c(NC(=O)C2C3CCC(O3)C2C(=O)O)c1 (stereo not given)	x	2	x	69*	-1	64*	22*	27*
O=C(CNC(=O)c1ccccc1F)NCCc1ccccc1F	i	x	0	1	x	2	x	x
COc1ccc(N2CCN(c3ccc(NC(=O)/C=C\C(=O)O)cc3)CC2)cc1	i	-3	-1	1	-1	20*	-4	-5
C[C@@H]1CN([C@@H](C)CO)C(=O)CCCn2cc(nn2)CO[C@H]1CN(C)C(=O)c1ccc2ccn(C)c2c1	i	x	-2	x	x	x	x	x
O=C1/C(=C/c2ccco2)CCc2ccccc21	i	3	-4	1	12	0	x	x
Cc1ccc(NC(=O)CSc2nccn2Cc2ccccc2)cc1C	i	-3	-1	4	-2	1	x	x
CCN1C(=O)c2cccc3c(Cl)ccc(c23)C1=O	i	7	-8	3	1	-6	x	x

High-throughput results: PubChem BioAssay, several laboratories
